From ChEMBL document CHEMBL5058577, “EUbOPEN Chemogenomics Library 2 (Multiplex)” (2022)

Tested on: Fibroblast
Assay: Multiplex assay against human fibroblast
Assay type: toxicity, cell-based
Procedure, shortened: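 Values for tubulin, mitochondrial-mass and membrane-permeability phenotypes are per cents of cells with healthy nuclei. These cells were identified by CellPathfinder machine-learning gating of live cells that had been stained at seeding with Hoechst33342, BioTracker Green Microtubule Cytoskeleton Dye, MitoTracker Red and Annexin V Alexa Fluor 680 and imaged on a CQ1 microscope at 37°C and 5% CO2 after compound addition. The gating first set Hoechst high-intensity objects apart from normal cells, then split normal cells into healthy, pyknosed or fragmented nuclei, and pyknosed cells into mitotic or apoptotic.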

[1] = 12 h, 1 µM, compound concentration 1 uM, replicate 1
[2] = 12 h, 1 µM, compound concentration 1 uM, replicate 2
[3] = 12 h, 10 µM, compound concentration 10 uM, replicate 1
[4] = 12 h, 10 µM, compound concentration 10 uM, replicate 2
[5] = 24 h, 1 µM, compound concentration 1 uM, replicate 1
[6] = 24 h, 1 µM, compound concentration 1 uM, replicate 2
[7] = 24 h, 10 µM, compound concentration 10 uM, replicate 1
[8] = 24 h, 10 µM, compound concentration 10 uM, replicate 2
[9] = 48 h, 1 µM, compound concentration 1 uM, replicate 1
[10] = 48 h, 1 µM, compound concentration 1 uM, replicate 2
[11] = 48 h, 10 µM, compound concentration 10 uM, replicate 1
[12] = 48 h, 10 µM, compound concentration 10 uM, replicate 2

## c1cc(OCCCN2CCCCC2)ccc1CN1CCCCC1 [JNJ-5207852]
[1]
  Population Apoptotic (%): 37%
  Population Fragmented Nuclei (%): 15%
  Population Healthy Nuclei (%): 64%
  Population Hoechst High Intensity Objects (%): 1%
  Population Membrane Permeable-Phenotype (%): 0%
  Population Mitochondria Different-Phenotype (%): 2%
  Population Mitotic Cells (%): 62%
  Population Normal (%): 98%
  Population Pyknosed Nuclei (%): 20%
  Population Tubulin-Different-Phenotype (%): 26%
  Total Cell Count: 181
[2]
  Population Apoptotic (%): 26%
  Population Fragmented Nuclei (%): 24%
  Population Healthy Nuclei (%): 51%
  Population Hoechst High Intensity Objects (%): 7%
  Population Membrane Permeable-Phenotype (%): 8%
  Population Mitochondria Different-Phenotype (%): 5%
  Population Mitotic Cells (%): 73%
  Population Normal (%): 92%
  Population Pyknosed Nuclei (%): 23%
  Population Tubulin-Different-Phenotype (%): 49%
  Total Cell Count: 153
[3]
  Population Apoptotic (%): 50%
  Population Fragmented Nuclei (%): 22%
  Population Healthy Nuclei (%): 68%
  Population Hoechst High Intensity Objects (%): 1%
  Population Membrane Permeable-Phenotype (%): 0%
  Population Mitochondria Different-Phenotype (%): 6%
  Population Mitotic Cells (%): 50%
  Population Normal (%): 98%
  Population Pyknosed Nuclei (%): 9%
  Population Tubulin-Different-Phenotype (%): 35%
  Total Cell Count: 193
[4]
  Population Apoptotic (%): 43%
  Population Fragmented Nuclei (%): 36%
  Population Healthy Nuclei (%): 42%
  Population Membrane Permeable-Phenotype (%): 12%
  Population Mitochondria Different-Phenotype (%): 10%
  Population Mitotic Cells (%): 56%
  Population Pyknosed Nuclei (%): 20%
  Population Tubulin-Different-Phenotype (%): 60%
  Total Cell Count: 114
[5]
  Population Apoptotic (%): 38%
  Population Fragmented Nuclei (%): 18%
  Population Healthy Nuclei (%): 66%
  Population Hoechst High Intensity Objects (%): 2%
  Population Membrane Permeable-Phenotype (%): 0%
  Population Mitochondria Different-Phenotype (%): 2%
  Population Mitotic Cells (%): 61%
  Population Normal (%): 97%
  Population Pyknosed Nuclei (%): 15%
  Population Tubulin-Different-Phenotype (%): 23%
  Total Cell Count: 176
[6]
  Population Apoptotic (%): 33%
  Population Fragmented Nuclei (%): 28%
  Population Healthy Nuclei (%): 51%
  Population Hoechst High Intensity Objects (%): 5%
  Population Membrane Permeable-Phenotype (%): 5%
  Population Mitochondria Different-Phenotype (%): 6%
  Population Mitotic Cells (%): 66%
  Population Normal (%): 95%
  Population Pyknosed Nuclei (%): 19%
  Population Tubulin-Different-Phenotype (%): 55%
  Total Cell Count: 160
[7]
  Population Apoptotic (%): 60%
  Population Fragmented Nuclei (%): 24%
  Population Healthy Nuclei (%): 65%
  Population Hoechst High Intensity Objects (%): 1%
  Population Membrane Permeable-Phenotype (%): 0%
  Population Mitochondria Different-Phenotype (%): 6%
  Population Mitotic Cells (%): 40%
  Population Normal (%): 99%
  Population Pyknosed Nuclei (%): 10%
  Population Tubulin-Different-Phenotype (%): 34%
  Total Cell Count: 201
[8]
  Population Apoptotic (%): 41%
  Population Fragmented Nuclei (%): 45%
  Population Healthy Nuclei (%): 38%
  Population Hoechst High Intensity Objects (%): 5%
  Population Membrane Permeable-Phenotype (%): 4%
  Population Mitochondria Different-Phenotype (%): 13%
  Population Mitotic Cells (%): 58%
  Population Normal (%): 94%
  Population Pyknosed Nuclei (%): 15%
  Population Tubulin-Different-Phenotype (%): 67%
  Total Cell Count: 118
[9]
  Population Apoptotic (%): 70%
  Population Fragmented Nuclei (%): 18%
  Population Healthy Nuclei (%): 63%
  Population Hoechst High Intensity Objects (%): 2%
  Population Membrane Permeable-Phenotype (%): 0%
  Population Mitochondria Different-Phenotype (%): 2%
  Population Mitotic Cells (%): 29%
  Population Normal (%): 97%
  Population Pyknosed Nuclei (%): 17%
  Population Tubulin-Different-Phenotype (%): 23%
  Total Cell Count: 184
[10]
  Population Apoptotic (%): 44%
  Population Fragmented Nuclei (%): 32%
  Population Healthy Nuclei (%): 48%
  Population Hoechst High Intensity Objects (%): 4%
  Population Membrane Permeable-Phenotype (%): 5%
  Population Mitotic Cells (%): 55%
  Population Normal (%): 95%
  Population Pyknosed Nuclei (%): 18%
  Population Tubulin-Different-Phenotype (%): 50%
  Total Cell Count: 160
[11]
  Population Apoptotic (%): 55%
  Population Fragmented Nuclei (%): 19%
  Population Healthy Nuclei (%): 70%
  Population Hoechst High Intensity Objects (%): 2%
  Population Membrane Permeable-Phenotype (%): 0%
  Population Mitochondria Different-Phenotype (%): 2%
  Population Mitotic Cells (%): 44%
  Population Normal (%): 97%
  Population Pyknosed Nuclei (%): 9%
  Population Tubulin-Different-Phenotype (%): 34%
  Total Cell Count: 189
[12]
  Population Apoptotic (%): 30%
  Population Fragmented Nuclei (%): 48%
  Population Healthy Nuclei (%): 41%
  Population Hoechst High Intensity Objects (%): 3%
  Population Membrane Permeable-Phenotype (%): 5%
  Population Mitochondria Different-Phenotype (%): 11%
  Population Mitotic Cells (%): 69%
  Population Normal (%): 96%
  Population Pyknosed Nuclei (%): 10%
  Population Tubulin-Different-Phenotype (%): 66%
  Total Cell Count: 132
